What was measured:
[1] = pharmacokinetic analysis, DIPG mice models; cited from earlier work
[2] = system: IGF1R/IR; experiment: microPET imaging in rats; format: in vivo, Sprague-Dawley rats; conditions: time frames 1-10 min and 81-90 min, tail vein injection
Outline: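 Anaesthetised male Sprague-Dawley rats (N = 2) were imaged on an Inveon microPET after tail-vein injection of 0.2 ± 0.05 mCi 18F-labelled test compound in 5% ethanol/normal saline, with acquisition starting at injection. A 68Ge transmission scan provided attenuation correction. List-mode data were collected for 90 min, Fourier-rebinned, reconstructed by filtered back-projection and expressed as nCi/cc. Coronal images were summed 0–10 and 81–90 min. ROI time-activity curves covered heart, muscles and brain.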

[3] = system: IGF1R/IR; experiment: biodistribution in rats 120 min post injection; format: in vivo, Sprague-Dawley rats
[4] = system: IGF1R/IR; experiment: microPET imaging in mice; format: in vivo, C57BL/6 mice
Outline: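 Male C57BL/6 mice (N = 2) under anaesthesia on an Inveon microPET. The 18F-labelled test compound was formulated in 5% ethanol/normal saline and sterile-filtered. 0.2 ± 0.05 mCi was given via tail vein at the start of acquisition. A 68Ge transmission scan was used for attenuation correction. List-mode data were collected for 60 min, Fourier-rebinned, reconstructed by filtered back-projection and expressed as nCi/cc. Images were summed 0–10 and 0–60 min. ROI time-activity curves were drawn for brain, heart, muscle and thalamus.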

[5] = system: IGF1R; conditions: autoradiography; cited from earlier work

| radioligand accumulation in brain [2] | binding in lung [3] | binding in spleen [3] | binding in stomach [3] | bone uptake ([18F]defluorination) [3] | radioactivity in brain [3] | uptake in heart [3] | uptake in large intestine [3] | uptake in liver [3] | uptake in pancreas [3] | uptake in small intestine [3] | brain activity of the radiotracer ([4]; microPET) | uptake in heart ([4]; microPET) | uptake in muscles ([4]; microPET) | time of peak brain level of activity post-injection ([4]; microPET time activity curves) | SMILES | concentration in tumor tissue [1] | binding in grade IV glioblastoma (GBM) in comparison to control brain tissues [5] [times] |
| --- | --- | --- | --- | --- | --- | --- | --- | --- | --- | --- | --- | --- | --- | --- | --- | --- | --- |
| – | – | – | – | – | – | – | – | – | – | – | – | – | – | – | C[C@@]1(C(=O)Nc2ccc(F)nc2)CCCN1c1nc(Nc2cc(C3CC3)n[nH]2)c2cccn2n1 [BMS-754807] | low concentration | – |
| negligible | negligible binding | negligible binding | low binding | no bone uptake | low levels of radioactivity | significant uptake | moderate uptake | moderate uptake | significant uptake | unusually higher uptake | no noticeable brain activity | High uptake | High uptake | less than 1 min | C[C@@]1(C(=O)Nc2ccc([18F])nc2)CCCN1c1nc(Nc2cc(C3CC3)[nH]n2)c2cccn2n1 [[^18F]BMS-754807] | – | 5.25 |

From PMC5846678 (Bioorganic & medicinal chemistry letters, 2017)
